Assay results published in ChEMBL document CHEMBL1124618, “Synthesis of the 2-chloro analogues of 3'-deoxyadenosine, 2',3'-dideoxyadenosine, and 2',3'-didehydro-2',3'-dideoxyadenosine as potential antiviral agents” (1989).

Experiments:
[1] = organism: Homo sapiens; assay: Compound was tested for its effect on the growth of human T4+ lymphocytes (C8166) in culture at 500 uM; format: functional
[2] = organism: Homo sapiens; assay: Compound was tested for its effect on the growth of human T4+ lymphocytes (C8166) in culture at 100 uM; format: functional
[3] = organism: Homo sapiens; assay: Compound was tested for its effect on Reverse Transcriptase (RT) production by HIV-Infected Human T4+ Lymphocytes (C8166) at 100 uM; format: functional
[4] = organism: Homo sapiens; assay: Compound was tested for its relative effect on p24 viral core protein production by HIV -infected human T4+ lymphocytes (C8166) at 200 uM; format: functional
[5] = organism: Homo sapiens; assay: Compound was tested for its effect on Reverse Transcriptase (RT) production by HIV-Infected Human T4+ Lymphocytes (C8166) at 2 uM; format: functional
[6] = organism: Homo sapiens; assay: Compound was tested for its effect on Reverse Transcriptase (RT) production by HIV-Infected Human T4+ Lymphocytes (C8166) at 200 uM; format: functional
[7] = organism: Homo sapiens; assay: Compound was tested for its relative effect on p24 viral core protein production by HIV -infected human T4+ lymphocytes (C8166) at 20 uM; format: functional
[8] = organism: Homo sapiens; assay: Compound was tested for its effect on Reverse Transcriptase (RT) production by HIV-Infected Human T4+ Lymphocytes (C8166) at 20 uM; format: functional
[9] = organism: Homo sapiens; assay: Compound was tested for its relative effect on p24 viral core protein production by HIV -infected human T4+ lymphocytes (C8166) at 100 uM; format: functional
[10] = organism: Homo sapiens; assay: Compound was tested for its effect on the growth of human T4+ lymphocytes (C8166) in culture at 1000 uM; format: functional
[11] = organism: Homo sapiens; assay: Compound was tested for its effect on the growth of human T4+ lymphocytes (C8166) in culture at 10 uM; format: functional
[12] = organism: Homo sapiens; assay: Compound was tested for its effect on the growth of human T lymphocytes (SupT1) in culture at 1000 uM; format: functional
Summary of the method: (§1)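 Uninfected lymphocyte lines (Raji B cells or SupT1 T cells) kept in growth medium and given drug dilutions. After 48 h, cells stained with trypan blue and counted. Viable cells (dye exclusion) expressed as percentage of untreated controls. Values from a typical experiment.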

[13] = organism: Homo sapiens; assay: Compound was tested for its effect on the growth of human T lymphocytes (SupT1) in culture at 1 uM; format: functional; summary of the method: as §1
[14] = organism: Homo sapiens; assay: Compound was tested for its effect on the growth of human B lymphocytes (Raji) in culture at 10 uM; format: functional; summary of the method: as §1
[15] = system: SC-1 (Mus musculus); assay: Compound was tested for its effect on the growth of mouse fibroblasts (SC-1) in culture at 10 uM
[16] = organism: Homo sapiens; assay: Compound was tested for its effect on the growth of human T lymphocytes (SupT1) in culture at 500 uM; format: functional; summary of the method: as §1
[17] = organism: Homo sapiens; assay: Compound was tested for its effect on the growth of human B lymphocytes (Raji) in culture at 100 uM; format: functional; summary of the method: as §1
[18] = system: SC-1 (Mus musculus); assay: Compound was tested for its effect on the growth of mouse fibroblasts (SC-1) in culture at 1 uM
[19] = organism: Homo sapiens; assay: Compound was tested for its effect on the growth of human T lymphocytes (SupT1) in culture at 10 uM; format: functional; summary of the method: as §1
[20] = organism: Homo sapiens; assay: Compound was tested for its effect on the growth of human B lymphocytes (Raji) in culture at 500 uM; format: functional; summary of the method: as §1
[21] = organism: Homo sapiens; assay: Compound was tested for its effect on the growth of human B lymphocytes (Raji) in culture at 1000 uM; format: functional; summary of the method: as §1
[22] = organism: Homo sapiens; assay: Compound was tested for its effect on the growth of human B lymphocytes (Raji) in culture at 1 uM; format: functional; summary of the method: as §1
[23] = system: SC-1 (Mus musculus); assay: Compound was tested for its effect on the growth of mouse fibroblasts (SC-1) in culture at 100 uM
[24] = organism: Homo sapiens; assay: Compound was tested for its effect on the growth of human T lymphocytes (SupT1) in culture at 100 uM; format: functional; summary of the method: as §1
[25] = organism: Homo sapiens; assay: Compound was tested for its effect on reverse transcriptase of HIV-infected human T4+ lymphocytes (C8166) at 2 uM; format: functional
Summary of the method: (§2)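 C8166 T4+ cells (~2 × 10⁵ per well) exposed to drug dilutions, then infected with 2500 RT units of cell-free HIV HXBc2 strain; FBS heat-inactivated (55 °C, 60 min) or not. Drug-containing medium replaced every 3 days. On day 6, RT activity measured in cell supernatants and compared with untreated controls.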

[26] = organism: Homo sapiens; assay: Compound was tested for its effect on reverse transcriptase of HIV-infected human T4+ lymphocytes (C8166) at 20 uM; format: functional; summary of the method: as §2

SMILES	Control [1] [%]	Control [2] [%]	Control [3] [%]	p24 [4] [ng/mL]	Control [5] [%]	Control [6] [%]	p24 [7] [ng/mL]	Control [8] [%]	p24 [9] [ng/mL]	Control [10] [%]	Control [11] [%]	other results
Nc1ncnc2c1ncn2[C@H]1CC[C@@H](CO)O1	90	116	<1	0.2	25	<1	28	25	1.8	91	116	
Nc1nc(Cl)nc2c1ncn2C1CCC(CO)O1 (configuration not stated)	37	77	3	0.2	100	<1	16	57	2.2	0	94	
Nc1nc(Cl)nc2c1ncn2C1OC(CO)CC1O (configuration not stated)												Control [12]: 8%; Control [13]: 100%; Control [14]: 69%; Control [15]: 53%; Control [16]: 13%; Control [17]: 43%; Control [18]: 82%; Control [19]: 81%; Control [20]: 8%; Control [21]: 3%; Control [22]: 98%; Control [23]: 2%; Control [24]: 73%
Nc1nc(Cl)nc2c1ncn2C1C=CC(CO)O1 (configuration not stated)												Control [25]: 53%; Control [26]: 25%
